Assay results published in PMC3040319 (Pharmaceutical Research, 2010).
Where two headings read alike, the source gives them in different places. Marks after values point to notes of the source that are not given here.

Key:
[1] = test system: primary mouse hepatocytes; assay type: in vitro ADME
[2] = molecular target: T1, mouse Oct1 (Mus musculus, UniProt O08966); test: Cellular accumulation of platinum in HEK-mOct1 cells; assay type: in vitro ADME; details: 10 μM, 1 h
T1 sequence (O08966 1-556): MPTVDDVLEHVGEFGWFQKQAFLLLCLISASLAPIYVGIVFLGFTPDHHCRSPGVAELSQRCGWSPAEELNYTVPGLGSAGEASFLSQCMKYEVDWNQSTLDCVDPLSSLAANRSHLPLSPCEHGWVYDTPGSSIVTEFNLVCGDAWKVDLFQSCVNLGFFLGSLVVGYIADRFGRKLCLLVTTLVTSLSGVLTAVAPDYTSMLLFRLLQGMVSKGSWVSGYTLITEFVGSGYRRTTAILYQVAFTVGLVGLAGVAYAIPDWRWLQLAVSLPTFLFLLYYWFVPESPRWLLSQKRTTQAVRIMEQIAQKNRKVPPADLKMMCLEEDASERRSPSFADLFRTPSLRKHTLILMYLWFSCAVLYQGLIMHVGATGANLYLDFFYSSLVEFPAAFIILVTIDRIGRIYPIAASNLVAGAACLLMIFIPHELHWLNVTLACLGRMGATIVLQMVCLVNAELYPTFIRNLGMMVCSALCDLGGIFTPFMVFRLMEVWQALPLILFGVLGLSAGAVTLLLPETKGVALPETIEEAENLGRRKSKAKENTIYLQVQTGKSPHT
Procedure, shortened: (§1)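 HEK293 cells stably carrying full-length mouse Oct1 cDNA in pcDNA5/FRT, selected with hygromycin B; the human OCT1 line's construct is not described. Cells grown in DMEM H21 with 10% FBS at 37°C, 5% CO2. Exposed to 10 μM test compound in serum-free medium for 1 h, then washed 3× with ice-cold PBS. Digested in 70% nitric acid at 65°C for ≥2.5 h. Pt measured by ICP-MS, normalised to BCA protein.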

[3] = Tissue accumulation of platinum in Oct1+/+ and Oct1-/- mice; assay type: in vivo, mouse; details: for Brain Normalized platinum / Heart Normalized platinum / Intestine Normalized platinum / Kidney Normalized platinum / Liver Normalized platinum / Muscle Normalized platinum: divided by plasma concentration
Procedure, shortened: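 Male FVB Oct1+/+ and Oct1-/- mice (8 weeks) were given 8 mg/kg in saline i.v. by tail vein and killed 1 h later. Liver, kidney, heart, lung, brain, intestine, spleen and muscle were snap-frozen. Total Pt was measured by ICP-MS in 10–30 mg tissue and reported as nmol/g tissue; plasma was reported in μM.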

[4] = test system: genomic DNA; test: Platinum-DNA adduct formation in primary mouse hepatocytes; assay type: cell-based
Procedure, shortened: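 Attached wild-type or Oct1-/- mouse hepatocytes were exposed to 10 μM test compound for 1 h at 37°C in serum-free medium, with or without OCT1 inhibitor. Cells were then washed with ice-cold PBS. Genomic DNA was kit-purified. DNA-bound Pt was measured by ICP-MS, and DNA by A260 from the same preparation. Adduct level expressed as pmol Pt/μg DNA.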

[5] = Plasma platinum pharmacokinetics in Oct1+/+ and Oct1-/- mice; assay type: in vivo, mouse; details: single i.v. 8 mg/kg
Procedure, shortened: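 Male FVB Oct1+/+ and Oct1-/- mice (8 weeks) received a single tail-vein dose of 8 mg/kg in saline. Heparinised plasma was taken by heart puncture at 15 and 30 min and at 1, 2, 3, 4, 8, 10, 24 and 48 h. Total Pt in 5 μl plasma and in urine was measured by ICP-MS. Parameters (Vss, CL, renal CL) came from two-compartment analysis.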

[6] = test system: HEK-MOCK cells; test: Cellular accumulation of platinum in HEK-MOCK cells; assay type: in vitro ADME, human; details: 10 μM, 1 h
Procedure, shortened: as §1

[7] = test system: Kim-1; test: Renal Kim-1 mRNA by qRT-PCR in the CDPCP toxicity study; assay type: in vivo, mouse; details: i.v. once weekly for 3 weeks
Procedure, shortened: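 Same weekly ×3 tail-vein regimen with saline controls; kidneys were harvested 24 h after the last dose. Kidney RNA was extracted with Trizol and DNase I-treated, then reverse-transcribed. Taqman qRT-PCR for Kim-1 used GAPDH as internal control: 95°C 20 s, then 40 cycles of 95°C 3 s and 60°C 30 s. Results expressed as fold over saline.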

[8] = hepatocytes from Oct1 wild-type mice, disopyramide 150 μM
[9] = OCT1 KO mice, 1 h after IV 8 mg/kg
[10] = OCT1 WT mice, 1 h after IV 8 mg/kg

[NH3+][Pt-2]([NH3+])([Cl])[n+]1ccccc1 (stereo not drawn) [CDPCP, cis-diammine(pyridine)chloroplatinum(II)]
hepatocellular uptake, wild-type as fold of Oct1-/- ([1]; 10 μM, 1 hr): 2.9 fold
hepatocellular uptake ([1]; hepatocytes from Oct1-/- mice, 10 μM, 1 hr): 87.8 ± 7.61 pmol/mg protein/hr
hepatocellular uptake ([1]; hepatocytes from Oct1-/- mice, 10 μM, 1 hr, co-incubation with disopyramide 150 μM): 95.8 ± 17.6 pmol/mg protein/hr
hepatocellular uptake ([1]; hepatocytes from Oct1 wild-type mice, 10 μM, 1 hr): 251 ± 94.6 pmol/mg protein/hr
hepatocellular uptake ([1]; hepatocytes from Oct1 wild-type mice, 10 μM, 1 hr, co-incubation with disopyramide 150 μM): 55.9 ± 1.41 pmol/mg protein/hr
fold decrease in platinum uptake by disopyramide [1, 8]: 4.5 fold
uptake of platinum ([2]; HEK-mOct1 cells): 1470 ± 66.6 pmol/mg protein/hr
uptake of platinum, fold greater than in HEK-MOCK cells ([2]; HEK-mOct1 vs HEK-MOCK): 53 fold
total platinum in plasma, fold higher in Oct1-/- than wild-type mice ([3]; 1 h after 8 mg/kg): 1.3 fold
Brain Absolute platinum, OCT1 WT/KO ratio ([3]; 1 h after IV 8 mg/kg): 0.9
Brain Normalized platinum, OCT1 WT/KO ratio ([3]; 1 h after IV 8 mg/kg): 1.2
Heart Absolute platinum, OCT1 WT/KO ratio ([3]; 1 h after IV 8 mg/kg): 0.6**
Heart Normalized platinum, OCT1 WT/KO ratio ([3]; 1 h after IV 8 mg/kg): 0.8*
Intestine Absolute platinum, OCT1 WT/KO ratio ([3]; 1 h after IV 8 mg/kg): 2.8*
Kidney Absolute platinum, OCT1 WT/KO ratio ([3]; 1 h after IV 8 mg/kg): 0.7*
Kidney Normalized platinum, OCT1 WT/KO ratio ([3]; 1 h after IV 8 mg/kg): 1.0
Liver Absolute platinum, OCT1 WT/KO ratio ([3]; 1 h after IV 8 mg/kg): 2.1**
Muscle Absolute platinum, OCT1 WT/KO ratio ([3]; 1 h after IV 8 mg/kg): 0.8*
Muscle Normalized platinum, OCT1 WT/KO ratio ([3]; 1 h after IV 8 mg/kg): 1.0
Plasma platinum, OCT1 WT/KO ratio ([3]; 1 h after IV 8 mg/kg): 0.8**
Brain Absolute platinum [3, 9]: 0.487 ± 0.128 pmol/g tissue
Heart Absolute platinum [3, 9]: 15.4 ± 1.83 pmol/g tissue
Intestine Absolute platinum [3, 9]: 32.3 ± 14.2 pmol/g tissue
Kidney Absolute platinum [3, 9]: 44.3 ± 11.5 pmol/g tissue
Liver Absolute platinum [3, 9]: 38.2 ± 8.51 pmol/g tissue
Muscle Absolute platinum [3, 9]: 2.08 ± 0.292 pmol/g tissue
Plasma platinum [3, 9]: 17.2 ± 2.11 µM
Brain Normalized platinum [3, 9]: 0.0282 ± 0.00518 ml/g tissue
Heart Normalized platinum [3, 9]: 0.898 ± 0.0813 ml/g tissue
Intestine Normalized platinum [3, 9]: 1.84 ± 0.571 ml/g tissue
Kidney Normalized platinum [3, 9]: 2.47 ± 0.552 ml/g tissue
Liver Normalized platinum [3, 9]: 2.23 ± 0.440 ml/g tissue
Muscle Normalized platinum [3, 9]: 0.122 ± 0.0201 ml/g tissue
Brain Absolute platinum [3, 10]: 0.436 ± 0.116 pmol/g tissue
Heart Absolute platinum [3, 10]: 9.77 ± 1.20 pmol/g tissue
Intestine Absolute platinum [3, 10]: 90.9 ± 28.0 pmol/g tissue
Kidney Absolute platinum [3, 10]: 32.1 ± 2.93 pmol/g tissue
Liver Absolute platinum [3, 10]: 81.8 ± 9.31 pmol/g tissue
Muscle Absolute platinum [3, 10]: 1.62 ± 0.144 pmol/g tissue
Plasma platinum [3, 10]: 13.5 ± 1.72 µM
Brain Normalized platinum [3, 10]: 0.0328 ± 0.0114 ml/g tissue
Heart Normalized platinum [3, 10]: 0.725 ± 0.0747 ml/g tissue
Intestine Normalized platinum [3, 10]: 7.13 ± 2.47 ml/g tissue
Kidney Normalized platinum [3, 10]: 2.40 ± 0.374 ml/g tissue
Liver Normalized platinum [3, 10]: 6.09 ± 0.792 ml/g tissue
Muscle Normalized platinum [3, 10]: 0.121 ± 0.0118 ml/g tissue
platinum-DNA adduct level, fold greater in wild-type than Oct1-/- ([4]; 10 μM, 1 h): 2.4 fold
platinum-DNA adduct level ([4]; hepatocytes from Oct1-/- mice, 10 μM, 1 h): 0.0351 ± 0.00344 pmol/μg DNA
platinum-DNA adduct level ([4]; hepatocytes from Oct1-/- mice, 10 μM, 1 h, disopyramide 150 μM): 0.0338 ± 0.00798 pmol/μg DNA
platinum-DNA adduct level ([4]; hepatocytes from Oct1 wild-type mice, 10 μM, 1 h): 0.0857 ± 0.0232 pmol/μg DNA
platinum-DNA adduct level ([4]; hepatocytes from Oct1 wild-type mice, 10 μM, 1 h, disopyramide 150 μM): 0.0233 ± 0.00847 pmol/μg DNA
fold decrease in platinum-DNA adduct formation by disopyramide [4, 8]: 3.7 fold
contribution of renal clearance to total clearance of platinum from plasma ([5]; both Oct1+/+ and Oct1-/- mice): about 50%
volume of distribution, Oct1 wild-type as fold of Oct1-/- [5]: 1.77 fold
uptake of platinum [6]: 27.4 ± 7.43 pmol/mg protein/hr
renal mRNA levels of Kim-1, fold over saline control ([7]; Oct1+/+ mice): 19.3 fold
renal mRNA levels of Kim-1, fold over saline control ([7]; Oct1-/- mice): 117 fold
